This note sets out measurements from ChEMBL document CHEMBL5104115, “Design, synthesis of novel triptolide-glucose conjugates targeting glucose Transporter-1 and their selective antitumor effect” (Eur J Med Chem, 2022).

Series [1] in a line: Half life in NCI-H1975 tumor bearing nude mouse model serum at 1 mg/kg, iv. The format is ADME, organism-based.
Series [2] can be described thus: Toxicity in BALB/c nude mouse xenografted with human NCI-H1975 cells assessed as degeneration of inter tube connective tissue at 2 mg/kg administered ip, qd for 2 weeks. Particulars: in vivo, 336 h.
The subject of series [3] is NCI-H460. Description: Induction of apoptosis in human NCI-H460 cells assessed as early apoptotic cells at 1 uM measured after 48 hrs by Annexin V-FITC/PI staining method (reference value: 3.26%). The format is functional.
A further series deals with HCT-116. Description: Cytotoxicity against human HCT-116 cells incubated for 72 hrs by MTT assay. The format is functional, cell-based. Particulars: HCT-116, 72 h. The method, boiled down:
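Cells seeded at 4000/well, incubated overnight, then exposed to a range of concentrations, or DMSO vehicle, for 72 h. MTT (5 mg/mL solution) added for 4 h and formazan dissolved in DMSO. Absorbance read at 570 nm, and IC50 derived from the curves. Tumor lines were grown in RPMI 1640; HUVEC, HaCaT and LO2 were grown in DMEM, each with 10% FBS at 37 °C and 5% CO2.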

Series [4] relates to NCI-H460. Description: Down regulation of RNA polymerase II in human NCI-H460 cells measured after 48 hrs by Western blotting analysis. Type of series: functional, cell-based. The essentials:
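NCI-H460 cells treated for 48 h, harvested by trypsinization and lysed on ice in NP-40 buffer (50 mmol/L Tris pH 8.0, 150 mmol/L NaCl, 1% NP-40). Protein quantified by BCA and resolved by SDS-PAGE. Blots probed for RNA Pol II (1:1000), with GAPDH as loading control, and detected by chemiluminescence.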

A short description of series [5]: Drug distribution in NCI-H1975 tumor bearing nude mouse model assessed as tumor to lung ratio of triptolide metabolite at 2 mg/kg, iv by LC-MS analysis. Particulars: in vivo. Type of series: ADME, organism-based. The method, boiled down:
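NCI-H1975 xenograft mice, tumors about 500 mm3, 3 per group, fasted 12 h with water available. Given 2 mg/kg iv and sacrificed 1 h later. Heart, liver, lung, kidney and tumor weighed and flash-frozen. 1.0 g tissue homogenized in 2.0 mL saline, methanol-precipitated, reconstituted. Parent, triptolide succinate and triptolide measured by LC-MS; tumor/organ ratios calculated.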

The nature of series [6]: Toxicity in BALB/c nude mouse xenografted with human NCI-H1975 cells assessed as morphological change in liver at 1 to 2 mg/kg administered ip, qd for 2 weeks. The following applies: in vivo, 336 h.
In series [7] the test system is NCI-H460. Description: Induction of apoptosis in human NCI-H460 cells assessed as viable cells at 20 uM measured after 48 hrs by Annexin V-FITC/PI staining method (reference value: 86.7%). The format is functional. Particulars: read-out: Activity.
In series [8] the test system is NCI-H460. Description: Induction of apoptosis in human NCI-H460 cells assessed as necrotic cells at 20 uM measured after 48 hrs by Annexin V-FITC/PI staining method (reference value: 1.62%). Type of series: functional.
The test system of series [9] is NCI-H460. Description: Induction of apoptosis in human NCI-H460 cells assessed as early apoptotic cells at 20 uM measured after 48 hrs by Annexin V-FITC/PI staining method (reference value: 3.26%). Type of series: functional.
For series [10], the system named is NCI-H460. Description: Induction of apoptosis in human NCI-H460 cells assessed as late apoptotic cells at 20 uM measured after 48 hrs by Annexin V-FITC/PI staining method (reference value: 8.47%). Type of series: functional.
For series [11], the system named is NCI-H1975. Description: Antitumor activity against human NCI-H1975 cells xenografted in BALB/c nude mouse assessed as tumor growth inhibition at 1 mg/kg, ip, qd for 2 weeks relative to control. Particulars: NCI-H1975, 336 h, read-out: TGI.
Series [12] relates to NCI-H1975. Description: Cytotoxicity against Glut1 knocked down human NCI-H1975 cells transfected with KD1 assessed as decrease in cell viability incubated for 72 hrs by MTT assay. Type of series: functional, cell-based. Particulars: NCI-H1975, 72 h. The method, boiled down: (§1)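 Stable Glut-1 knockdown (KD1, KD2, vector KD V) or overexpression (OE, vector OE V) NCI-H1975 cells made by 12 h lentiviral infection, 72 h culture, then 14 days puromycin selection; Glut-1 confirmed by Western blot. Cells seeded at 4000/well overnight, dosed over a concentration range or DMSO for 72 h. MTT read at 570 nm; IC50 from ≥3 replicates.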

Series [13] deals with NCI-H460. Description: Induction of apoptosis in human NCI-H460 cells assessed as early apoptotic cells at 50 uM measured after 48 hrs by Annexin V-FITC/PI staining method (reference value: 3.26%). The format is functional.
Series [14] in a line: Toxicity in BALB/c nude mouse xenografted with human NCI-H1975 cells assessed as decreased spermatogenic cells at 2 mg/kg administered ip, qd for 2 weeks. Particulars: in vivo, 336 h.
The nature of series [15]: Stability in human serum measured upto 72 hrs by HPLC analysis. The format is ADME, cell-free. The method, boiled down:
(§2)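 15 µM test agent incubated with human or mouse serum at 37 °C for 0, 0.5, 1, 8, 12, 18, 60 and 72 h. Samples stored at −80 °C, protein precipitated with 200 µL methanol, vortexed and sonicated 5 min. Intact agent and released triptolide measured by HPLC at 220 nm, in duplicate.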

Series [16] can be described thus: Toxicity in BALB/c nude mouse xenografted with human NCI-H1975 cells assessed as reduction of cytoplasmic nuclei at 2 mg/kg administered ip, qd for 2 weeks. The following applies: in vivo, 336 h.
The nature of series [17]: Cytotoxicity against HUVEC transfected with OE overexpressing Glut1assessed as decrease in cell viability incubated for 72 hrs by MTT assay. Type of series: toxicity, cell-based. Particulars: human, HUVEC cells transfected with OE overexpressing Glut1. The essentials:
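HUVEC kept in DMEM with 10% FBS, made to overexpress Glut-1 (OE) or carry vector (OE V) by lentiviral infection and puromycin selection for 14 days, with Western blot check. Seeded at 4000 cells/well, treated over a concentration range or DMSO for 72 h, then MTT at 570 nm. IC50 taken from at least three replicates.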

Series [18] has as its system NCI-H460. Description: Induction of ROS accumulation in human NCI-H460 cells measured upto 20 uM after 42 to 48 hrs by DCFH-DA staining based flow cytometric analysis. Type of series: functional, cell-based. Particulars: time 42-48 hrs. The method, boiled down:
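NCI-H460 cells exposed 42 h or 48 h. Cells suspended in 1% BSA DPBS, loaded with DCFH-DA (0.2 µL of 10 mM stock per 200 µL) for 30 min in the dark, washed, analyzed by flow cytometry. DCF fluorescence expressed as percentage relative to untreated control from histograms, ≥3 replicates.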

Series [19] relates to NCI-H1975. Description: Cytotoxicity against Glut1 knocked down human NCI-H1975 cells transfected with KDV assessed as decrease in cell viability incubated for 72 hrs by MTT assay. Type of series: functional, cell-based. The following applies: NCI-H1975, 72 h. The method, boiled down:
as §1

Series [20] is described as follows: Stability in mouse serum assessed as unchanged fraction measured after 72 hrs by HPLC analysis relative to control. The format is ADME, cell-free. The following applies: read-out: Stability. The essentials: as §2
Series [21] can be described thus: Toxicity in BALB/c nude mouse xenografted with human NCI-H1975 cells assessed as reduction of cytoplasmic vacuoles at 2 mg/kg administered ip, qd for 2 weeks. The following applies: in vivo, 336 h.
The test system of series [22] is NCI-H460. Description: Induction of apoptosis in human NCI-H460 cells assessed as late apoptotic cells at 1 uM measured after 48 hrs by Annexin V-FITC/PI staining method (reference value: 8.47%). The format is functional.

Active and inactive are the calls of the source. The calls are words filed in the database; no cut-off is given here.

In series [1], `CC(C)[C@]12O[C@H]1[C@@H]1O[C@]13[C@]1(O[C@H]1C[C@H]1C4=C(CC[C@@]13C)C(=O)OC4)[C@@H]2OC(=O)CCC(=O)O[C@H]1C(O)O[C@H](CO)[C@@H](O)[C@@H]1O` (stereo partly drawn) had a half-life of 19.2 min. Besides, the Activity entry was “Toxic” in series [2]; 7.09% in the series on NCI-H460 [3]; “Non-Toxic” in [6]; 4.89% in the series with NCI-H460 [8]; 35.1% with NCI-H460 [9]; 27.4% in the series with NCI-H460 [10]. The Activity is recorded as 50.2% in the series on NCI-H460 [13]; “Toxic” in series [14]; “Toxic” in series [16]; “Toxic” in [21]; 7.68% in the series on NCI-H460 [22]. In addition, the concentration for half-maximal inhibition (IC50) with HCT-116 is 1.95 µM; in the series on NCI-H1975 [12] it was 7.01 µM; in the series on NCI-H1975 [19], 2.87 µM. Besides, the outcome with NCI-H460 [4] and in the series on NCI-H460 [18] was Active. In [5], the Ratio is on record as 15.5. For the same compound, in the series with NCI-H460 [7], the viability at 20 µM turned out to be 32.6%. In the series with NCI-H1975 [11], the inhibition in vivo at 1 mg/kg stood at 75.4%. Also, the Stability entry in series [15] is “Stable”. The IC50 at 72 h in [17] was 3.17 µM. Moreover, the remaining at 72 h in [20] came to 66%.
